Assay results: article PMC4569539 (Bioorganic & medicinal chemistry letters, 2015)
Like-named read-outs stand apart in the source and are kept apart here.

Experiments:
[1] = Brain and plasma pharmacokinetics after ip administration of 5 mg/kg; type: in vivo; conditions: mice, after ip injection of 5 mg/kg of 4
Summary of the method: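 Mice received the test compound at 5 mg/kg ip. Brain and plasma levels were followed over time to give elimination rates from each compartment. In a repeat-dose arm, tissues were sampled 4 h after a single 5 mg/kg ip dose or 4 h after the second of two doses given 4 h apart. Brain-to-plasma concentration ratios were calculated for each regimen.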

[2] = type: in vivo; conditions: plasma concentration after ip versus oral administration
acetylated α-tubulin = assay: Acetylated α-tubulin in brain homogenates after repeated dosing; type: in vivo; conditions: normal mice, 1 day after two 5 mg/kg doses (ip)
[3] = stated as known for 1 and related congeners, no reference given; cited from earlier work
[4] = cited from earlier work

| Compound | distribution of metabolites in brain and plasma samples [1] | brain penetration [4] | differential between brain and plasma half-life [4] | other results |
| --- | --- | --- | --- | --- |
| C[C@H](Nc1c(-c2c(F)cc(O)cc2F)c(Cl)nc2ncnn12)C(F)(F)F [compound 6] | detected predominantly in plasma | – | – | – |
| C[C@H](Nc1c(-c2c(F)cc(OCCCO)cc2F)c(Cl)nc2ncnn12)C(F)(F)F [compound 4, (S)-3-(4-(5-Chloro-7-((1,1,1-trifluoropropan-2-yl)amino)-[1,2,4]triazolo[1,5-a]pyrimidin-6-yl)-3,5-difluorophenoxy)-propan-1-ol] | – | – | – | oral bioavailability [2]: orally bioavailable; acetylated α-tubulin (marker of stable MTs) in brain homogenates (acetylated α-tubulin): significant elevation |
| CNCCCOc1cc(F)c(-c2c(Cl)nc3ncnn3c2N[C@@H](C)C(F)(F)F)c(F)c1 [compound 1, cevipabulin] | – | – | – | oral bioavailability [3]: orally bioavailable |
| C/C(=C\c1csc(C)n1)[C@@H]1C[C@@H]2O[C@]2(C)CCC[C@H](C)[C@H](O)[C@@H](C)C(=O)C(C)(C)[C@@H](O)CC(=O)O1 [epothilone B] | – | brain penetrant | large differential | – |
| C[C@H](Nc1c(-c2c(F)cc(OCCC(=O)O)cc2F)c(Cl)nc2ncnn12)C(F)(F)F [compound 5] | detected predominantly in plasma | – | – | – |
| C/C1=C/C[C@@H](/C(C)=C/c2csc(C)n2)OC(=O)C[C@H](O)C(C)(C)C(=O)[C@H](C)[C@@H](O)[C@@H](C)CCC1 [epothilone D] | – | brain penetrant | large differential | – |
